The nature of assay [1]: Cytotoxicity against human PC3 cells assessed as reduction in cell viability after 72 hrs by MTT assay. The format is functional, cell-based. The conditions noted are these: PC-3, 72 h. The gist of the method: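 Cells grown in MEM with 10% FBS. About 4×10³ cells per well, seeded and held 24 h at 37 °C in 5% CO₂. Compounds added at the indicated final concentrations for 72 h. MTT then given for 4 h at 37 °C and formazan dissolved in DMSO. Absorbance read at 492 nm with 630 nm as reference.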
In general terms: Tetrazolium dyes change colour on reduction, which living cells bring about.

The next assay relates to MCF7. The assay is described as follows: Cytotoxicity against human MCF7 cells assessed as reduction in cell viability after 72 hrs by MTT assay. The format is functional, cell-based. The following applies: MCF7, 72 h.
Another assay concerns A549. Nature of the assay: Cytotoxicity against human A549 cells assessed as reduction in cell viability after 72 hrs by MTT assay. The format is functional, cell-based. The conditions noted are these: A549, 72 h.
In assay [2] the target is Hepatocyte growth factor receptor (Homo sapiens, UniProt P08581).
The target in assay [3] is Serine/threonine-protein kinase mTOR (Homo sapiens, UniProt P42345). Nature of the assay: Inhibition of mTOR (unknown origin) using ULight-4E-BP1 peptide substrate incubated for 1 hr by TR-FRET assay. For orientation: In TR-FRET formats the signal depends on donor and acceptor labels being close together.
The target in assay [4] is Phosphatidylinositol 4,5-bisphosphate 3-kinase catalytic subunit alpha isoform (Homo sapiens, UniProt P42336). The assay is described as follows: Inhibition of PI3Kalpha (unknown origin) using phosphatidylinositol as substrate incubated for 60 mins by Kinase-Glo luminescent kinase assay. On the technique in general: Kinase-Glo measures the ATP left after a reaction by luminescence.

Results on 22 compounds are retold here after ChEMBL document CHEMBL3792291, “Design, synthesis, biological evaluation and docking studies of novel 2-substituted-4-morpholino-7,8-dihydro-5H-thiopyrano[4,3-d]pyrimidine derivatives as dual PI3Kα/mTOR inhibitors” (Eur J Med Chem, 2016).

Chain of Phosphatidylinositol 4,5-bisphosphate 3-kinase catalytic subunit alpha isoform (P42336 whole entry, canonical isoform): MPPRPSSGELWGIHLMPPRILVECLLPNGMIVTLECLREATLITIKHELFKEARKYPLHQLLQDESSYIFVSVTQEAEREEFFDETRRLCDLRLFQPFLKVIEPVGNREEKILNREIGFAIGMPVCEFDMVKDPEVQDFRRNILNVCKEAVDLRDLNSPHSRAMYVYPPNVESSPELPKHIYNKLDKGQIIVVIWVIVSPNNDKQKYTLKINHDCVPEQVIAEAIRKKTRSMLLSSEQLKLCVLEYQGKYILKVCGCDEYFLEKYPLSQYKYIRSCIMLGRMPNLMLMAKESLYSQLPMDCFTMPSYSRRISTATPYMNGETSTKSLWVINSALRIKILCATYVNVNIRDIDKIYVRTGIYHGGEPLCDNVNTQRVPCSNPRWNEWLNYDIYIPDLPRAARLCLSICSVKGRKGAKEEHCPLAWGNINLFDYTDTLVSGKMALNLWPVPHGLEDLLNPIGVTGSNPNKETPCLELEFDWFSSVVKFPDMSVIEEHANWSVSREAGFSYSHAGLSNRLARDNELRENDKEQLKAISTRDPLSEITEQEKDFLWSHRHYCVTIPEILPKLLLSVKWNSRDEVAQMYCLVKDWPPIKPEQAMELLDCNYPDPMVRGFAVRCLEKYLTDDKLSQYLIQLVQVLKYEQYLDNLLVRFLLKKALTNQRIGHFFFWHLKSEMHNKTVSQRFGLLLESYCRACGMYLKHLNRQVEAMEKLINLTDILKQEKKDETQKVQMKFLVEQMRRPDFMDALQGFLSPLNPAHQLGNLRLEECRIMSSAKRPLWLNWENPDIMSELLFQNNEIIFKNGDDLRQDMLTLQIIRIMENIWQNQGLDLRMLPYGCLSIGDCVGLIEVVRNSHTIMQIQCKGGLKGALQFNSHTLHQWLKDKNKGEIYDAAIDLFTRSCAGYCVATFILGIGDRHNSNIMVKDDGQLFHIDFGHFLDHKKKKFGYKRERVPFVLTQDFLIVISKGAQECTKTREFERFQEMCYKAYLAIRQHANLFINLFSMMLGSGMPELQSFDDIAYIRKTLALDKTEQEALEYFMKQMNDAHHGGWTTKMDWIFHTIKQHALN
Chain of Hepatocyte growth factor receptor (P08581 whole entry): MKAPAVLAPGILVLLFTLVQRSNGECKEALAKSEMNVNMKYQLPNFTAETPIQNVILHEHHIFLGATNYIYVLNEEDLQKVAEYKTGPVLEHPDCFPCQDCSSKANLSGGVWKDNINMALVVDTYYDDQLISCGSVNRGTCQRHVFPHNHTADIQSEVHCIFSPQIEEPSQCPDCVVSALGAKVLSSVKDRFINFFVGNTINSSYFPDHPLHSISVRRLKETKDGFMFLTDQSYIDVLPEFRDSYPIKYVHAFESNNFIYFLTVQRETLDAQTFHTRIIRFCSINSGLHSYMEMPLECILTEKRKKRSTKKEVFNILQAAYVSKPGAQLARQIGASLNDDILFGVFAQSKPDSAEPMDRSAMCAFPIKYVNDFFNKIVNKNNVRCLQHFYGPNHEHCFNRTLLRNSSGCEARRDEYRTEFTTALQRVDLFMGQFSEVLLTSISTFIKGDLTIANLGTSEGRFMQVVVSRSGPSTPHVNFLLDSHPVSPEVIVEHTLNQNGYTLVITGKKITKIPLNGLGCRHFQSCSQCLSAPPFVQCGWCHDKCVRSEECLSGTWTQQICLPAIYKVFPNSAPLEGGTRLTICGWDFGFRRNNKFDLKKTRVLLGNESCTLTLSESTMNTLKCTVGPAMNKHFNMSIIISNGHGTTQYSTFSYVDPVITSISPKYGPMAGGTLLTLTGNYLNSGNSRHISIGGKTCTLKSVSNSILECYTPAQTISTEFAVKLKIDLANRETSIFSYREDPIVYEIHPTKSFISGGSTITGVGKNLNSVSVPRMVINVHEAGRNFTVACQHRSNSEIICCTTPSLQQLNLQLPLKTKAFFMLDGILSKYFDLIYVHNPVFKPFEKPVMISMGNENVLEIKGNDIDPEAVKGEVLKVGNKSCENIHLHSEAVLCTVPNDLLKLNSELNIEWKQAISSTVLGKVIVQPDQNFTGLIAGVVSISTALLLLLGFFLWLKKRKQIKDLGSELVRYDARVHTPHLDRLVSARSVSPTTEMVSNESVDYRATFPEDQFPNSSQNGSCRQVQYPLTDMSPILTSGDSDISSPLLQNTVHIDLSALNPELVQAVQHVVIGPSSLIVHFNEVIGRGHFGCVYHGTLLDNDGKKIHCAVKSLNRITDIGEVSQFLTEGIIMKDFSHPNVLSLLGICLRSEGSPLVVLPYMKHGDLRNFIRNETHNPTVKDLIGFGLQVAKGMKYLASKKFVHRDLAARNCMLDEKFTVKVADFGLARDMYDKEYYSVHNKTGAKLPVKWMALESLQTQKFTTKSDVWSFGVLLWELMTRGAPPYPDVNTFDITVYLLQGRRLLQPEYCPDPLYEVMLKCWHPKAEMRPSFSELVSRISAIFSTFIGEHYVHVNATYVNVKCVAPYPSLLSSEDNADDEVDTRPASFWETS

As to `O=C(Nc1ccc(-c2nc3c(c(N4CCOCC4)n2)CS(=O)(=O)CC3)cc1)NS(=O)(=O)c1ccc(Cl)cc1`, the IC50 (in assay [1]; in the assay on MCF7; with A549) was > 50 µM each time.
In the case of `O=C(Nc1ccccc1)Nc1ccc(-c2nc3c(c(N4CCOCC4)n2)CSCC3)cn1`, the IC50 is > 50 µM in assay [1], 46.6 µM in the assay on MCF7 and 1.27 µM with A549.
Take `O=C(Nc1ccc(Cl)c(C(F)(F)F)c1)N1CCN(c2nc3c(c(N4CCOCC4)n2)CS(=O)(=O)CC3)CC1`: the IC50 was 28.7 µM in assay [1]; 5.94 µM with MCF7; > 10 µM in assay [2]; 6.13 µM with A549; 9.43 µM in assay [3]; 4.23 µM in assay [4].
Turning to `Cc1ccc(S(=O)(=O)NC(=O)Nc2ccc(-c3nc4c(c(N5CCOCC5)n3)CS(=O)(=O)CC4)cn2)cc1`, the values for the IC50 (in assay [1]; in the assay with MCF7; with A549) were > 50 µM, > 50 µM and 42.5 µM, respectively.
For `O=C(Nc1ccc(-c2nc3c(c(N4CCOCC4)n2)CSCC3)cn1)NS(=O)(=O)c1cccs1`, the IC50 in assay [1] is > 50 µM; in the assay with MCF7 it was > 50 µM; in the assay on A549 it was 46.9 µM.
Take `O=C(Nc1ccc(-c2nc3c(c(N4CCOCC4)n2)CSCC3)cc1)NS(=O)(=O)c1ccc(Cl)cc1`: the IC50 (in assay [1]; in the assay with MCF7; in the assay on A549) was > 50 µM throughout.
On to `O=C(Nc1ccc(Cl)c(C(F)(F)F)c1)N1CCN(c2nc3c(c(N4CCOCC4)n2)CSCC3)CC1`, for which the IC50 is 26.7 µM in assay [1]; 5.8 µM in the assay with MCF7; > 10 µM in assay [2]; 3.83 µM with A549; 6.26 µM in assay [3]; > 10 µM in assay [4].
Regarding `CS(=O)(=O)N1CCN(Cc2cc3nc(-c4cccc5[nH]ncc45)nc(N4CCOCC4)c3s2)CC1` [PICTILISIB], the IC50 in assay [1] came to 0.8 µM; with A549, 1.2 µM.
As for `O=C(Nc1ccc(Br)cc1)N1CCN(c2nc3c(c(N4CCOCC4)n2)CSCC3)CC1`, the IC50 in assay [1] is > 50 µM; with MCF7, 4.68 µM; in the assay with A549, 39.9 µM.
`O=C(Nc1ccc(Cl)c(C(F)(F)F)c1)Nc1ccc(-c2nc3c(c(N4CCOCC4)n2)CS(=O)(=O)CC3)cn1`: the values for the IC50 (in assay [1]; with MCF7; in the assay with A549) were 32.2 µM, 4.67 µM and > 50 µM, respectively.
With `O=C(Nc1ccccc1)N1CCN(c2nc3c(c(N4CCOCC4)n2)CS(=O)(=O)CC3)CC1`, the IC50 (in assay [1]; in the assay with MCF7; in the assay on A549) was > 50 µM each time.
As for `O=C(Nc1ccc(-c2nc3c(c(N4CCOCC4)n2)CS(=O)(=O)CC3)cn1)NS(=O)(=O)c1ccc(F)cc1F`, the IC50 in assay [1] was > 50 µM; in the assay on MCF7, 19.7 µM; in the assay with A549, 22.7 µM.
Turning to `O=C(Nc1ccc(F)c(Cl)c1)Nc1ccc(-c2nc3c(c(N4CCOCC4)n2)CSCC3)cn1`, the IC50 in assay [1] was 20.5 µM; with MCF7, 11.5 µM; in assay [2], > 10 µM; in the assay on A549, 6.07 µM; in assay [3], 0.86 µM; in assay [4], 0.69 µM.
For `O=C(Nc1ccc(F)c(Cl)c1)Nc1ccc(-c2nc3c(c(N4CCOCC4)n2)CS(=O)(=O)CC3)cn1`, the 50% inhibitory concentration (IC50) in assay [1] was 1.41 µM; in the assay with MCF7 it was 4.82 µM; in assay [2], > 10 µM; with A549, 0.52 µM; in assay [3], 0.94 µM; in assay [4] it was 6.72 µM.
Regarding `O=C(Nc1ccccc1)N1CCN(c2nc3c(c(N4CCOCC4)n2)CSCC3)CC1`, the IC50 (in assay [1]; in the assay on MCF7; in the assay with A549) was > 50 µM in each case.
Regarding `O=C(Nc1ccc(-c2nc3c(c(N4CCOCC4)n2)CS(=O)(=O)CC3)cn1)NS(=O)(=O)c1ccc(Cl)cc1`, the IC50 (in assay [1]; in the assay on MCF7; in the assay with A549) was > 50 µM each time.
`O=C(Nc1ccc(Br)cc1)N1CCN(c2nc3c(c(N4CCOCC4)n2)CS(=O)(=O)CC3)CC1`: the IC50 was > 50 µM in assay [1], 45.6 µM with MCF7 and 19 µM in the assay with A549.
In the same order, the values of `O=C(Nc1ccc(-c2nc3c(c(N4CCOCC4)n2)CSCC3)cn1)NS(=O)(=O)c1ccc(Cl)cc1` are > 50 µM, > 50 µM and > 50 µM.
In the case of `CNC(=O)c1cc(Oc2ccc(NC(=O)Nc3ccc(Cl)c(C(F)(F)F)c3)cc2)ccn1` [SORAFENIB], in assay [1], the IC50 was determined as 8.08 µM.
For `O=C(Nc1ccc(-c2nc3c(c(N4CCOCC4)n2)CS(=O)(=O)CC3)cc1)NS(=O)(=O)c1ccc(F)cc1`, the IC50 (in assay [1]; with MCF7; with A549) was > 50 µM in each case.
With `O=C(Nc1ccc(-c2nc3c(c(N4CCOCC4)n2)CSCC3)cc1)NS(=O)(=O)c1ccc(F)cc1`, the IC50 (in assay [1]; in the assay with MCF7; in the assay on A549) was > 50 µM throughout.
In the case of `O=C(Nc1ccc(-c2nc3c(c(N4CCOCC4)n2)CSCC3)cn1)NS(=O)(=O)c1ccc(F)cc1`, the IC50 in assay [1] is > 50 µM; in the assay on MCF7, > 50 µM; in the assay with A549, 36.2 µM.

In general, IC50 refers to the point on the concentration scale where inhibition reaches its midpoint.
